Laboratory results as given in ChEMBL document CHEMBL3734706, “Syntheses and biological evaluation of C-3'-N-acyl modified taxane analogues from 1-deoxybaccatin-VI” (Eur J Med Chem, 2015).

Key:
MDA-MB-231 [1] = test: Cytotoxicity against human MDA-MB-231 cells incubated for 72 hrs by MTT assay; type: functional, cell-based; details: MDA-MB-231, 72 h
How it was run: (§1)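 Exponentially growing human tumour cells exposed 72 h to compounds formulated in DMSO; survival read by MTT; dose–response curves over 0.001–100 μM; IC50 taken from curves.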

[2] = Cytotoxicity against human PC3 cells incubated for 72 hrs by MTT assay; type: functional, cell-based; details: PC-3, 72 h; how it was run: as §1
[3] = Cytotoxicity against human PC3 cells assessed as inhibition of cell survival upto 100 uM incubated for 72 hrs by MTT assay relative to control; type: functional, PC-3; how it was run: as §1
MDA-MB-231 [4] = test: Cytotoxicity against human MDA-MB-231 cells assessed as inhibition of cell survival upto 100 uM incubated for 72 hrs by MTT assay relative to control; type: functional; how it was run: as §1
HepG2 = test: Cytotoxicity against human HepG2 cells incubated for 48 hrs by CCK-8 assay; type: functional, cell-based; details: HepG2, 48 h
How it was run: (§2)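 Growing human tumour cells exposed to compounds for 48 h; viability read by CCK-8; IC50 determined.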

[5] = Cytotoxicity against human H460 cells incubated for 48 hrs by CCK-8 assay; type: functional, cell-based; details: NCI-H460, 48 h; how it was run: as §2
A549 = test: Cytotoxicity against human A549 cells; type: functional, cell-based
[6] = Cytotoxicity against human HCT116 cells assessed as decrease in cell protein incubated for 48 hrs; type: functional, cell-based; details: HCT-116, 48 h

SMILES | IC50 (MDA-MB-231 [1]) [nM] | IC50 [2] [nM] | inhibition (INH) [3] [%] | inhibition (INH) (MDA-MB-231 [4]) [%] | IC50 (HepG2) [nM] | IC50 [5] [nM] | IC50 (A549) [nM] | IC50 [6] [nM]
COc1ccc(C(=O)N[C@@H](c2ccccc2)[C@@H](O)C(=O)O[C@H]2CC3[C@@H](OC(=O)c4ccccc4)[C@@H]4[C@]5(OC(C)=O)CO[C@@H]5C[C@H](O)[C@@]4(C)[C@@H](O)[C@H](O)C(=C2C)C3(C)C)cc1 (stereo not given in full) | < 1 | 10 | 90 | 90 | 567 | 199 |  | 
CC(=O)O[C@@]12CO[C@@H]1C[C@H](O)[C@]1(C)[C@@H]2[C@H](OC(=O)c2ccccc2)C2C[C@H](OC(=O)[C@H](O)[C@@H](NC(=O)c3cccs3)c3ccccc3)C(C)=C([C@@H](O)[C@@H]1O)C2(C)C (stereo not given in full) | 1260 | 1630 | 90 | 90 |  |  |  | 
CCCCCC(=O)N[C@@H](c1ccccc1)[C@@H](O)C(=O)O[C@H]1CC2[C@@H](OC(=O)c3ccccc3)[C@@H]3[C@]4(OC(C)=O)CO[C@@H]4C[C@H](O)[C@@]3(C)[C@H]3OC(C)(C)O[C@@H]3C(=C1C)C2(C)C (stereo not given in full) | 10 | 210 |  |  |  |  |  | 
CC(=O)O[C@@]12CO[C@@H]1C[C@H](O)[C@]1(C)[C@@H]2[C@H](OC(=O)c2ccccc2)C2C[C@H](OC(=O)[C@H](O)[C@@H](NC(=O)c3ccco3)c3ccccc3)C(C)=C([C@@H](O)[C@@H]1O)C2(C)C (stereo not given in full) | < 1 | 4 | 90 | 90 | 2020 | 289 |  | 
CC(=O)O[C@@]12CO[C@@H]1C[C@H](O)[C@]1(C)[C@@H]2[C@H](OC(=O)c2ccccc2)C2C[C@H](OC(=O)[C@H](O)[C@@H](NC(=O)c3ccc(CCl)cc3)c3ccccc3)C(C)=C([C@@H](O)[C@@H]1O)C2(C)C (stereo not given in full) | 30 | 90 | 90 | 90 |  |  |  | 
CC(=O)O[C@@]12CO[C@@H]1C[C@H](O)[C@]1(C)[C@@H]2[C@H](OC(=O)c2ccccc2)C2C[C@H](OC(=O)[C@H](O)[C@@H](NC(=O)c3ccc(F)cc3)c3ccccc3)C(C)=C([C@@H](O)[C@@H]1O)C2(C)C (stereo not given in full) | < 1 | 20 | 90 | 90 |  |  |  | 
CC(=O)O[C@H]1C(=O)[C@]2(C)[C@@H](OC(C)=O)C[C@H]3OC[C@@]3(OC(C)=O)[C@H]2[C@H](OC(=O)c2ccccc2)C2C[C@H](OC(=O)[C@H](O)[C@@H](NC(=O)c3ccccc3)c3ccccc3)C(C)=C1C2(C)C (stereo not given in full) |  |  |  |  |  |  | 62 | 
CCCCCC(=O)N[C@@H](c1ccccc1)[C@@H](O)C(=O)O[C@H]1CC2[C@@H](OC(=O)c3ccccc3)[C@@H]3[C@]4(OC(C)=O)CO[C@@H]4C[C@H](O)[C@@]3(C)[C@@H](O)[C@H](O)C(=C1C)C2(C)C (stereo not given in full) | < 1 | 10 | 40 | 40 |  |  |  | 
CC(=O)O[C@@]12CO[C@@H]1C[C@H](O)[C@]1(C)[C@@H]2[C@H](OC(=O)c2ccccc2)C2C[C@H](OC(=O)[C@H](O)[C@@H](NC(=O)c3cc4ccccc4o3)c3ccccc3)C(C)=C([C@@H](O)[C@@H]1O)C2(C)C (stereo not given in full) | 20 | 70 | 90 | 90 |  |  |  | 
CC(=O)OC1[C@H](OC(C)=O)C2=C(C)[C@@H](OC(=O)[C@H](O)[C@@H](NC(=O)c3ccccc3)c3ccccc3)CC([C@@H](OC(=O)c3ccccc3)[C@@H]3[C@]4(OC(C)=O)CO[C@@H]4C[C@H](OC(C)=O)[C@@]13C)C2(C)C (stereo not given in full) |  |  |  |  |  |  |  | 31.5
CCCCCC(=O)N[C@@H](c1ccccc1)[C@@H](O)C(=O)O[C@H]1CC2[C@@H](OC(=O)c3ccccc3)[C@@H]3[C@]4(OC(C)=O)CO[C@@H]4C[C@H](OC(C)=O)[C@@]3(C)C(=O)[C@H](OC(C)=O)C(=C1C)C2(C)C (stereo not given in full) | 270 | 330 |  |  |  |  |  | 
CC(=O)O[C@H]1C(=O)[C@@]2(C)[C@H]([C@H](OC(=O)c3ccccc3)[C@]3(O)C[C@H](OC(=O)[C@H](O)[C@@H](NC(=O)c4ccccc4)c4ccccc4)C(C)=C1C3(C)C)[C@]1(OC(C)=O)CO[C@@H]1C[C@@H]2O [PACLITAXEL] | < 1 | < 1 | 40 | 40 | 1220 | 4290 |  | 2.8
